Among the data in ChEMBL document CHEMBL1208768, “Synthesis, selective anti-Helicobacter pylori activity, and cytotoxicity of novel N-substituted-2-oxo-2H-1-benzopyran-3-carboxamides” (Bioorg Med Chem Lett, 2010) are MIC, solubility and inhibition values, retold here.

The source made the active and inactive calls.

The subject of one data set is Staphylococcus aureus. Nature of the data set: Antibacterial activity against Staphylococcus aureus after 18 to 22 hrs by broth microdilution method. Format: functional. In a few lines:
(§1)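 Clinical respiratory-tract isolates from patients, subcultured for purity and identified conventionally. Broth microdilution per NCCLS in Mueller–Hinton II broth; each plate had growth controls (bacteria, no compound) and medium-only controls. Incubation 18–22 h at 35 °C. MIC taken as the lowest concentration giving complete growth inhibition by unaided eye.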

Data set [1] deals with Staphylococcus epidermidis. Nature of the data set: Antibacterial activity against Staphylococcus epidermidis after 18 to 22 hrs by broth microdilution method. Format: functional. In a few lines:
as §1

The next data set relates to Staphylococcus hominis. Nature of the data set: Antibacterial activity against Staphylococcus hominis after 18 to 22 hrs by broth microdilution method. Format: functional. The essentials: as §1
In general terms: Broth dilution looks for growth in wells or tubes with falling amounts of substance.

Data set [2] relates to Staphylococcus haemolyticus. In words: Antibacterial activity against Staphylococcus haemolyticus after 18 to 22 hrs by broth microdilution method. Format: functional. The essentials: as §1
A further data set relates to Enterococcus faecalis. Nature of the data set: Antibacterial activity against Streptococcus faecalis after 18 to 22 hrs by broth microdilution method. It counts as functional. The essentials:
as §1

For another data set, the system named is Escherichia coli. Nature of the data set: Antibacterial activity against Escherichia coli after 18 to 22 hrs by broth microdilution method. It counts as functional. The essentials:
as §1

A further data set deals with Klebsiella pneumoniae. In words: Antibacterial activity against Klebsiella pneumoniae after 18 to 22 hrs by broth microdilution method. It counts as functional. In a few lines: as §1
The test system of the next data set is Klebsiella oxytoca. In words: Antibacterial activity against Klebsiella oxytoca after 18 to 22 hrs by broth microdilution method. It counts as functional. The essentials:
as §1

The test system of another data set is Enterobacter. In words: Antibacterial activity against Enterobacter after 18 to 22 hrs by broth microdilution method. Format: functional. The essentials:
as §1

Another data set relates to Klebsiella aerogenes. In words: Antibacterial activity against Enterobacter aerogenes after 18 to 22 hrs by broth microdilution method. It counts as functional. The essentials:
as §1

The next data set concerns Citrobacter freundii. Nature of the data set: Antibacterial activity against Citrobacter freundii after 18 to 22 hrs by broth microdilution method. It counts as functional. The essentials:
as §1

A further data set relates to Proteus vulgaris. In words: Antibacterial activity against Proteus vulgaris after 18 to 22 hrs by broth microdilution method. It counts as functional. In a few lines:
as §1

The test system of a further data set is Candida albicans. In words: Antifungal activity against Candida albicans after 24 hrs by broth microdilution method. Format: functional. In a few lines:
(§2)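 Candida isolates from respiratory-tract specimens, tested by NCCLS broth microdilution in Sabouraud dextrose broth. Serial compound dilutions inoculated to 10³/mL, with fungus-only and medium-only controls. Incubated 24 h at 37 °C. MIC was the lowest concentration with complete visible growth inhibition.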

A further data set deals with [Candida] sake. In words: Antifungal activity against Candida sake after 24 hrs by broth microdilution method. The conditions noted are these: Fermentozyma sake. It counts as functional. The essentials: as §2
A further data set relates to Pichia kudriavzevii. In words: Antifungal activity against Candida krusei after 24 hrs by broth microdilution method. Format: functional. In a few lines:
as §2

The nature of data set [3]: Solubility of the compound in DMSO at 0.0039 to 128 ug/mL. It counts as physicochemical.
The test system of data set [4] is AGS. In words: Antiinflammatory activity in human AGS cells assessed as inhibition of IL-8 production at 5 ug/mL after 24 hrs. It counts as functional, cell-based. In a few lines:
(§3)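 AGS gastric adenocarcinoma cells were grown in F-12K with 10% FBS. They were seeded at 1 × 10⁵/mL for 24 h, preincubated 1 h with compound at 5 or 0.5 µg/mL, then exposed to H. pylori.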

Data set [5] concerns AGS. Nature of the data set: Antiinflammatory activity in human AGS cells assessed as inhibition of IL-8 production at 0.5 ug/mL after 24 hrs. It counts as functional, cell-based. In a few lines: as §3

As usually defined, the MIC is the smallest concentration in the dilution series that meets the test's criterion for growth inhibition. Read a low MIC as inhibition by little substance. For `CCOC(=O)c1ccc(NC(=O)c2cc3cc([N+](=O)[O-])ccc3oc2=O)cc1`, the MIC (in the data set on Staphylococcus aureus; in [1]; with Staphylococcus hominis; in data set [2]; in the data set with Enterococcus faecalis; with Escherichia coli) was greater than 128 µg/mL each time. For the same compound, the minimal inhibitory concentration (MIC) against Klebsiella pneumoniae, with Klebsiella oxytoca, against Enterobacter, in the data set with Klebsiella aerogenes, against Citrobacter freundii and against Proteus vulgaris was greater than 128 µg/mL each time. Further, the MIC (in the data set on Candida albicans; in data set [Candida] sake; in the data set with Pichia kudriavzevii) was greater than 128 µg/mL each time. In addition, the solubility entry in data set [3] is “Insoluble”. In addition, the inhibition entry in the data set with AGS [4] and in the data set with AGS [5] was “inactive” in each case.

As to `CCOC(=O)c1ccc(NC(=O)c2cc3ccc(OC)cc3oc2=O)cc1`, the MIC (in the data set with Staphylococcus aureus; in data set [1]; in the data set on Staphylococcus hominis; in data set [2]; in the data set with Enterococcus faecalis; against Escherichia coli) was greater than 128 µg/mL each time. Further, the MIC with Klebsiella pneumoniae, against Klebsiella oxytoca, against Enterobacter, against Klebsiella aerogenes, in the data set on Citrobacter freundii and in the data set on Proteus vulgaris was greater than 128 µg/mL each time. Besides, the MIC (in the data set on Candida albicans; in data set [Candida] sake; in the data set with Pichia kudriavzevii) was greater than 128 µg/mL in each case. Further, the solubility result in data set [3] was “Insoluble”. For the same compound, the inhibition result in the data set with AGS [4] and with AGS [5] was “inactive” throughout.
